# Several values for one entry are separate records, joined by “and”; a condition that tells them apart may be missing. Equal values may be shown once.
# What was measured:
# [1] = target: T1, recombinant human Wip1 (1–420) (Homo sapiens, UniProt O15297); assay: Wip1 phosphatase activity inhibition assay; format: biochemical
# T1 sequence (O15297 1-420): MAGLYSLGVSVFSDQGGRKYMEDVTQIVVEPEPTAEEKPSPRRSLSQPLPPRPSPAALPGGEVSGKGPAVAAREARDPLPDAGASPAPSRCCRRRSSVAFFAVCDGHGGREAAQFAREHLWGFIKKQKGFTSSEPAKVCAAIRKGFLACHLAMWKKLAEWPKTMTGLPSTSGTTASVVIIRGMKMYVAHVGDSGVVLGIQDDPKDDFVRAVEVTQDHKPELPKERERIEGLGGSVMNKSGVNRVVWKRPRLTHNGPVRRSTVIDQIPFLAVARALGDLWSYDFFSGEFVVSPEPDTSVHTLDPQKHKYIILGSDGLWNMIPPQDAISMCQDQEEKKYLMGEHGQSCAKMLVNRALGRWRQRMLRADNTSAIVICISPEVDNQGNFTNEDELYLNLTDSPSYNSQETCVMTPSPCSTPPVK
# [2] = target: T2, PPM1A (also called PP2Cα) (Homo sapiens, UniProt P35813); assay: PPM1A phosphatase specificity assay; format: biochemical; details: up to 100 μM; 8 nM PPM1A, 100 μM human p38α (175–185, 180pT) phosphopeptide
# T2 sequence (P35813 1-382): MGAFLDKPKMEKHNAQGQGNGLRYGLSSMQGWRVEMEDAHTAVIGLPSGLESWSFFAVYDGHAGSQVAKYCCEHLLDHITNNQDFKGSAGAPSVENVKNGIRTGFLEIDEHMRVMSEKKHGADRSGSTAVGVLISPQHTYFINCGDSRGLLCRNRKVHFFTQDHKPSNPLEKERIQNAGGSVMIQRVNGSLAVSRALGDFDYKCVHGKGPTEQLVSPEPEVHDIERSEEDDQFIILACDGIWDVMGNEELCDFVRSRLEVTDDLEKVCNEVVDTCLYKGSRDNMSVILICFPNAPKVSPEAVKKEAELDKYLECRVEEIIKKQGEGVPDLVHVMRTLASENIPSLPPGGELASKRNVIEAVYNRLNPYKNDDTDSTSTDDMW
# Procedure, shortened: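 Test compound or DMSO is mixed with the phosphopeptide substrate before PPM1A is added. Buffer: 50 mM Tris·HCl pH 7.5, 0.1 mM EGTA, 1 mM DTT, 1 mM CHAPS, 0.1 mg/mL BSA, 30 mM MgCl2. Incubation runs 7 min at 30 °C. Biomol Green stops the reaction, then colour develops 20 min at room temperature. Released phosphate is read at 620 nm against a phosphate standard curve.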
# [3] = variable slope logistic fit of Wip1 inhibition curve
# [4] = fixed-slope logistic curve, which assumes the Hill coefficient = 1 (footnote a)
Compound,"Hill coefficient [n] [1, 3]",other results
"O=C(Nc1cccc(OP(=O)(O)O)c1)c1ccc(NCc2ccc(-c3cccc(Cl)c3)cc2)c(CC2CCCCC2)c1 [Compound 22k, 3-(4-(((3’-chloro-[1,1’-biphenyl]-4-yl)methyl)amino)-3-(cyclohexylmethyl)benzamido)phenyl dihydrogen phosphate]",1.3 ± 0.2,–
"O=C(Nc1cccc(OP(=O)(O)O)c1)c1ccc(NCc2ccc(-c3cccc(F)c3)cc2)c(CC2CCCCC2)c1 [Compound 22l, 3-(3-(cyclohexylmethyl)-4-(((3’-fluoro-[1,1’-biphenyl]-4-yl)methyl)amino)benzamido)phenyl dihydrogen phosphate]",1.7 ± 0.4,–
"O=C(Nc1cccc(OP(=O)(O)O)c1)c1ccc(NCc2cc3ccccc3o2)c(CC2CCCCC2)c1 [Compound 22m, 3-(4-((benzofuran-2-ylmethyl)amino)-3-(cyclohexylmethyl)benzamido)phenyl dihydrogen phosphate]",1.5 ± 0.1,–
"O=C(Nc1cccc(OP(=O)(O)O)c1)c1ccc(NCc2cccnc2)c(CC2CCCCC2)c1 [Compound 22n, 3-(3-(cyclohexylmethyl)-4-((pyridin-3-ylmethyl)amino)benzamido)phenyl dihydrogen phosphate]",1.6 ± 0.2,fold less active (Wip1 IC50) ([1]; compared with 22m): 5 fold
"O=C(Nc1cccc(OP(=O)(O)O)c1)c1ccc(NCc2ccc(F)cc2)c(Cc2ccccc2)c1 [Compound 29a, 3-(3-benzyl-4-((4-fluorobenzyl)amino)benzamido)phenyl dihydrogen phosphate]",1.7 ± 0.1,fold loss in activity (Wip1 IC50) ([1]; compared with 22g): 3 fold
"O=C(Nc1cccc(OP(=O)(O)O)c1)c1ccc(NCc2ccc(F)cc2)cc1 [Compound 29b, 3-(4-((4-fluorobenzyl)amino)benzamido)phenyl dihydrogen phosphate]",–,"Wip1 inhibitory activity (in words) [1]: almost complete loss of inhibitory activity; Hill coefficient [n] [1, 4]: 1^a"
"O=C(Nc1ccc(OP(=O)(O)O)cc1)c1ccc(NCc2ccc(F)cc2)c(CC2CCCCC2)c1 [Compound 32a, 4-(3-(cyclohexylmethyl)-4-((4-fluorobenzyl)amino)benzamido)phenyl dihydrogen phosphate]",3.4 ± 0.4,Wip1 inhibitory activity (in words) [1]: comparable inhibitory activity with the parent compound 22g
"O=C(Nc1cccc(Cl)c1)c1cccc(CNc2ccc(C(=O)Nc3cccc(O)c3)cc2CCC2CCCCC2)c1 [Compound 38c, 4-((3-((3-chlorophenyl)carbamoyl)benzyl)amino)-3-(2-cyclohexylethyl)-N-(3-hydroxyphenyl)benzamide]",–,"Wip1 inhibitory activity (in words) [1]: considerable drop in activity; Hill coefficient [n] [1, 4]: 1^a"
"O=C(Nc1cccc(Cl)c1)c1ccc(CNc2ccc(C(=O)Nc3cccc(OP(=O)(O)O)c3)cc2CC2CCCCC2)cc1 [Compound 40a, 3-(4-((4-((3-chlorophenyl)carbamoyl)benzyl)amino)-3-(cyclohexylmethyl)benzamido)phenyl dihydrogen phosphate]",1.9 ± 0.2,–
"O=C(Nc1cccc(Cl)c1)c1cccc(CNc2ccc(C(=O)Nc3cccc(OP(=O)(O)O)c3)cc2CC2CCCCC2)c1 [Compound 40b, 3-(4-((3-((3-chlorophenyl)carbamoyl)benzyl)amino)-3-(cyclohexylmethyl)benzamido)phenyl dihydrogen phosphate]",1.4 ± 0.1,fold improvement in Wip1 inhibition ([1]; compared with 22g): 7 fold; inhibitory activity against PPM1A [2]: no inhibitory activity
"O=C(Nc1cccc(Cl)c1)c1cccc(CNc2ccc(C(=O)Nc3cccc(OP(=O)(O)O)c3)cc2CCC2CCCCC2)c1 [Compound 40c, 3-(4-((3-((3-chlorophenyl)carbamoyl)benzyl)amino)-3-(2-cyclohexylethyl)benzamido)phenyl dihydrogen phosphate]",1.0 ± 0.1,–
"O=C(Nc1cccc(Cl)c1)c1cccc(CNc2ccc(C(=O)Nc3cccc(OP(=O)(O)O)c3)cc2C2CC3CCC2C3)c1 (stereo not shown) [Compound 40d, 3-(3-(bicyclo[2.2.1]heptan-2-yl)-4-((3-((3-chlorophenyl)carbamoyl)benzyl)amino)benzamido)phenyl dihydrogen phosphate]",2.3 ± 0.4,–
"O=C(Nc1ccc2c(c1)OCO2)c1cccc(CNc2ccc(C(=O)Nc3cccc(OP(=O)(O)O)c3)cc2CC2CCCCC2)c1 [Compound 40e, 3-(4-((3-(benzo[d][1,3]dioxol-5-ylcarbamoyl)benzyl)amino)-3-(cyclohexylmethyl)benzamido)phenyl dihydrogen phosphate]",2.9 ± 0.1,–
"O=C(Nc1cccc(F)c1)c1cccc(CNc2ccc(C(=O)Nc3cccc(OP(=O)(O)O)c3)cc2CC2CCCCC2)c1 [Compound 40f, 3-(3-(cyclohexylmethyl)-4-((3-((3-fluorophenyl)carbamoyl)benzyl)amino)benzamido)phenyl dihydrogen phosphate]",3.6 ± 0.2,–
"O=C(Nc1cccc(Cl)c1)c1cccc(C(=O)Nc2ccc(C(=O)Nc3cccc(OP(=O)(O)O)c3)cc2CC2CCCCC2)c1 [Compound 48a, 3-(4-(3-((3-chlorophenyl)carbamoyl)benzamido)-3-(cyclohexylmethyl)benzamido)phenyl dihydrogen phosphate]",5 and 5.1 ± 0.3,inhibitory activity against PPM1A [2]: no inhibitory activity
"O=C(Nc1cccc(OP(=O)(O)O)c1)c1ccc(NC(=O)c2cccc(CNc3cccc(Cl)c3)c2)c(CC2CCCCC2)c1 [Compound 48b, 3-(4-(3-(((3-chlorophenyl)amino)methyl)benzamido)-3-(cyclohexylmethyl)benzamido)phenyl dihydrogen phosphate]",2.3 ± 0.2,inhibitory activity against PPM1A [2]: no inhibitory activity
